A selection: hits, their analogues and other compounds. The true share with any hit is near 1.8%.
NOD2 RIPK2 PPI: NOD2-RIPK2 binding disruptors in cells, primary screen, fluorescence, CHO cells, BLA complementation; inhibition, % at 4.98 µM; CCF4 ratio; 0.38% of 360,000 active; Receptor-interacting serine/threonine-protein kinase 2 (Homo sapiens), O43353; in the data active means inhibition above about 21%
TLR4-MyD88 BLA: inhibitors of TLR4-MyD88 association in cells, primary screen, cell-based, HeLa CL3-4, BLA complementation, FRET ratio; Toll-like receptor 4 (Homo sapiens) + Myeloid differentiation primary response protein …; HeLa CL3-4 TLR4/MyD88 BLA complementation; inhibition, % at 8.4 µM; 0.18% of 200,000 active; in the data active means inhibition above about 25%
MC4R barr agon: MC4R agonists recruiting beta-arrestin, primary screen, cell-based, luminescence, agonist arm of biased-ligand search | U2OS MC4R beta-arrestin complementation; percent of melanotan II response, DMSO zero | AID 540308, 2011 | activation, % at 8.9 µM | 0.98% of 360,000 active;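 active means activation above a per-plate cutoff, the mean activation of sample wells on that plate plus 3 SD, cut at about 8% in these data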
TLR9-MyD88 block: inhibitors of TLR9-MyD88 association in cells, primary screen, cell-based, CHO, BLA complementation, fluorescence; CCF4 FRET ratio; inhibition, % at 4.98 µM; 0.21% of 340,000 active; AID 504734, 2011;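 active means inhibition above the mean over all tested compounds plus 3 SD, cut at about 21% in these data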
MC4R antag cAMP: MC4R antagonists of cAMP signaling, primary screen, cell-based, TR-FRET, antagonist arm of biased-ligand search. 0.48% of 360,000 active. Melanocortin receptor 4 (Homo sapiens), P32245. MC4R-expressing cells, MTII-stimulated cAMP, LANCE TR-FRET. inhibition, % at 6.5 µM;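 active means inhibition above its plate's cutoff, the mean of tested wells on that plate plus 3 SD, cut at about 29% in these data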
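Assay system: human MC4R-expressing U2OS cells; reagent: Melanotan II stimulation of cells; dosing: 6.5 µM single dose; timing: compound 30 min, challenge 1 h, detection 1 h; signal: TR-FRET cAMP assay; replicates: one well per compound, no replicates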
Hits are given with their value.

What do the screens show for `CCCCCCCCCCOC(=O)Cn1c(COc2ccccc2C)[n+](C)c2ccccc21`?
NOD2 RIPK2 PPI: 22; MC4R barr agon: 49; TLR9-MyD88 block: inactive; MC4R antag cAMP: inactive

Results for Cc1cccc(Oc2cnn(C(C)(C)C)c(=O)c2Cl)c1 ?
NOD2 RIPK2 PPI: inactive; TLR4-MyD88 BLA: inactive; MC4R barr agon: 8.8; TLR9-MyD88 block: inactive; MC4R antag cAMP: inactive

What do the screens show for `Cc1ccc(N2C(=O)/C(=C\c3ccco3)SC2=S)cc1`?
NOD2 RIPK2 PPI: inactive; TLR4-MyD88 BLA: inactive; MC4R barr agon: 10; TLR9-MyD88 block: inactive; MC4R antag cAMP: inactive

What do the screens show for `Cc1[nH]c2ccccc2c1-c1csc(NC(=O)CSCCO)n1`?
NOD2 RIPK2 PPI: inactive; TLR4-MyD88 BLA: inactive; MC4R barr agon: inactive; TLR9-MyD88 block: inactive; MC4R antag cAMP: inactive

Results for CCOC(=O)N1CCN(C(=O)c2ccccc2NC(=O)c2ccc(F)cc2)CC1 ?
NOD2 RIPK2 PPI: inactive; TLR4-MyD88 BLA: inactive; MC4R barr agon: 8.4; TLR9-MyD88 block: inactive; MC4R antag cAMP: inactive

Results for Cc1ccccc1C1CC(=O)Oc2cc(O)ccc21 (centres undefined) ?
NOD2 RIPK2 PPI: inactive; MC4R barr agon: inactive; TLR9-MyD88 block: inactive; MC4R antag cAMP: inactive

What do the screens show for `O=C(CCNC(=O)c1ccccc1)OCN1C(=O)c2ccccc2C1=O`?
NOD2 RIPK2 PPI: inactive; TLR4-MyD88 BLA: inactive; MC4R barr agon: inactive; TLR9-MyD88 block: inactive; MC4R antag cAMP: inactive

What do the screens show for `CCc1nnc(NC(=O)c2cccc(OC)c2)s1`?
NOD2 RIPK2 PPI: inactive; TLR4-MyD88 BLA: inactive; MC4R barr agon: inactive; TLR9-MyD88 block: inactive; MC4R antag cAMP: inactive

What do the screens show for `Cc1ccc(NCc2nnc(SCC(=O)c3ccc4c(c3)OCCO4)o2)c(C)c1`?
NOD2 RIPK2 PPI: inactive; TLR4-MyD88 BLA: inactive; MC4R barr agon: inactive; TLR9-MyD88 block: inactive; MC4R antag cAMP: inactive

How did CCOC(=O)c1oc2ccccc2c1NC(=O)c1ccc2c(c1)OCO2 do in these assays?
NOD2 RIPK2 PPI: inactive; TLR4-MyD88 BLA: inactive; MC4R barr agon: 9.4; TLR9-MyD88 block: inactive; MC4R antag cAMP: inactive

What do the screens show for `O=C1C2C3C=CC(CO)(O3)C2C(=O)N1c1ccccc1-c1ccccc1` (centres undefined)?
NOD2 RIPK2 PPI: 81; TLR4-MyD88 BLA: inactive; MC4R barr agon: inactive; TLR9-MyD88 block: inactive; MC4R antag cAMP: inactive

What do the screens show for `CC(=O)Oc1ccc(-n2c(=O)c3ccccc3c3ccccc3c2=O)cc1`?
NOD2 RIPK2 PPI: inactive; TLR4-MyD88 BLA: inactive; MC4R barr agon: inactive; TLR9-MyD88 block: inactive; MC4R antag cAMP: inactive

What do the screens show for `Oc1ccccc1CNc1ccc(Br)cn1`?
NOD2 RIPK2 PPI: inactive; TLR4-MyD88 BLA: inactive; MC4R barr agon: 49; TLR9-MyD88 block: inactive; MC4R antag cAMP: inactive

Results for CN(C(=O)COc1ncnc2ccccc12)C1CCCCC1 ?
NOD2 RIPK2 PPI: inactive; MC4R barr agon: inactive; TLR9-MyD88 block: inactive; MC4R antag cAMP: inactive

Results for CCC(c1nnc(SC(C)C(=O)NC2CC2)n1-c1ccc(OC)cc1)N(C)C (centres undefined) ?
NOD2 RIPK2 PPI: inactive; MC4R barr agon: inactive; TLR9-MyD88 block: inactive; MC4R antag cAMP: inactive

Results for Cc1ccc2nc(-c3ccc(SCC(=O)Nc4nnc(C)s4)nc3)[nH]c2c1 ?
NOD2 RIPK2 PPI: inactive; TLR4-MyD88 BLA: inactive; MC4R barr agon: 11; TLR9-MyD88 block: inactive; MC4R antag cAMP: inactive

Results for COc1cccc(CN2C(=O)c3ccccc3S2(=O)=O)c1 ?
NOD2 RIPK2 PPI: inactive; MC4R barr agon: inactive; TLR9-MyD88 block: inactive; MC4R antag cAMP: inactive

Results for O=C(NCc1ccc(OC(F)(F)F)cc1)c1cccc2c1C(=O)c1ccc(N3CCC(Cc4ccccc4)CC3)cc1S2(=O)=O ?
NOD2 RIPK2 PPI: inactive; MC4R barr agon: inactive; TLR9-MyD88 block: inactive; MC4R antag cAMP: inactive

Results for O=C(Nc1ccc2oc(-c3cccnc3)nc2c1)c1ccc(Br)o1 ?
NOD2 RIPK2 PPI: inactive; TLR4-MyD88 BLA: inactive; MC4R barr agon: inactive; TLR9-MyD88 block: inactive; MC4R antag cAMP: inactive

What do the screens show for `N#Cc1ccccc1NC(=O)C(=O)NCCCN1CCCC1=O`?
NOD2 RIPK2 PPI: inactive; MC4R barr agon: inactive; TLR9-MyD88 block: inactive; MC4R antag cAMP: inactive

What do the screens show for `C[C@@H]1CN([C@H](C)CO)C(=O)c2cc(Br)cnc2O[C@@H]1CN(C)C(=O)c1cccc(F)c1`?
NOD2 RIPK2 PPI: inactive; MC4R barr agon: inactive; TLR9-MyD88 block: inactive; MC4R antag cAMP: inactive

How did COc1ccc(-c2nc(C#N)c(N3CCc4ccccc4C3)o2)cc1OC do in these assays?
NOD2 RIPK2 PPI: inactive; TLR4-MyD88 BLA: inactive; MC4R barr agon: 12; TLR9-MyD88 block: inactive; MC4R antag cAMP: inactive

How did CN(CCc1ccccc1)C(=O)c1ccc(NC(=O)Cc2ccc(NC(=O)C3CCN(S(=O)(=O)c4cccc([N+](=O)[O-])c4)CC3)cc2)cc1 do in these assays?
NOD2 RIPK2 PPI: inactive; MC4R barr agon: inactive; TLR9-MyD88 block: inactive; MC4R antag cAMP: inactive

Results for Cc1ccc(SCC(=O)Nc2ccc(-c3nc4ccccc4[nH]3)cc2)cc1 ?
NOD2 RIPK2 PPI: inactive; TLR4-MyD88 BLA: inactive; MC4R barr agon: 8.3; TLR9-MyD88 block: inactive; MC4R antag cAMP: inactive

What do the screens show for `COc1cccc(OC)c1C(=O)Oc1ccc2c(c1)O/C(=C\c1ccncc1)C2=O`?
NOD2 RIPK2 PPI: inactive; TLR4-MyD88 BLA: inactive; MC4R barr agon: 8.6; TLR9-MyD88 block: inactive; MC4R antag cAMP: inactive

How did CC(=O)c1ccc(S(=O)(=O)N2CCC3(CC2)CC(=O)c2ccccc2O3)cc1 do in these assays?
NOD2 RIPK2 PPI: inactive; MC4R barr agon: inactive; TLR9-MyD88 block: inactive; MC4R antag cAMP: inactive

How did O=C(Cc1c(Cl)cccc1Cl)NCCc1ccc(Cl)cc1 do in these assays?
NOD2 RIPK2 PPI: inactive; TLR4-MyD88 BLA: inactive; MC4R barr agon: 9.3; TLR9-MyD88 block: inactive; MC4R antag cAMP: inactive

What do the screens show for `COc1ccccc1CN1CC(C(=O)NCc2cc(F)ccc2C)CCC1=O` (centres undefined)?
NOD2 RIPK2 PPI: inactive; MC4R barr agon: inactive; TLR9-MyD88 block: inactive; MC4R antag cAMP: inactive

How did COc1ccccc1CC(=O)Nc1ccc(-c2noc(COc3cccc(C)c3C)n2)cc1 do in these assays?
NOD2 RIPK2 PPI: inactive; TLR4-MyD88 BLA: inactive; MC4R barr agon: inactive; TLR9-MyD88 block: inactive; MC4R antag cAMP: inactive

How did COc1ccccc1NC(=O)c1cc2ccccc2o1 do in these assays?
NOD2 RIPK2 PPI: inactive; TLR4-MyD88 BLA: inactive; MC4R barr agon: inactive; TLR9-MyD88 block: inactive; MC4R antag cAMP: inactive

What do the screens show for `COc1ccc(-c2cc3ccccc3oc2=O)cc1NC(=O)c1ccc([N+](=O)[O-])o1`?
NOD2 RIPK2 PPI: inactive; TLR4-MyD88 BLA: inactive; MC4R barr agon: inactive; TLR9-MyD88 block: inactive; MC4R antag cAMP: inactive

How did COc1ccccc1-c1cc(C(=O)Nc2ccccc2SC)no1 do in these assays?
NOD2 RIPK2 PPI: inactive; TLR4-MyD88 BLA: inactive; MC4R barr agon: 8.7; TLR9-MyD88 block: inactive; MC4R antag cAMP: inactive

What do the screens show for `CCCCCCCCCCCC1=C(O)C(=O)C=C(O)C1=O`?
NOD2 RIPK2 PPI: inactive; MC4R barr agon: 16; TLR9-MyD88 block: inactive; MC4R antag cAMP: inactive

How did Cc1ccccc1OCc1nc(-c2ccc(NC(=O)c3ccc4c(c3)OCO4)cc2)no1 do in these assays?
NOD2 RIPK2 PPI: inactive; TLR4-MyD88 BLA: inactive; MC4R barr agon: 22; TLR9-MyD88 block: inactive; MC4R antag cAMP: inactive
